Paper PMC12198371 (Nature Communications, 2025)
Positions of bridges follow the written chain, without caps; N, C: chain ends. Residues, ends and D or L forms follow the SMILES beside them. No end group written: not given here.

Assays:
[1] = target: T1, aldolase (PT1) (Oryctolagus cuniculus, UniProt P00883); test: Yeast surface display titration; format: binding, rabbit
T1 sequence (P00883 1-364): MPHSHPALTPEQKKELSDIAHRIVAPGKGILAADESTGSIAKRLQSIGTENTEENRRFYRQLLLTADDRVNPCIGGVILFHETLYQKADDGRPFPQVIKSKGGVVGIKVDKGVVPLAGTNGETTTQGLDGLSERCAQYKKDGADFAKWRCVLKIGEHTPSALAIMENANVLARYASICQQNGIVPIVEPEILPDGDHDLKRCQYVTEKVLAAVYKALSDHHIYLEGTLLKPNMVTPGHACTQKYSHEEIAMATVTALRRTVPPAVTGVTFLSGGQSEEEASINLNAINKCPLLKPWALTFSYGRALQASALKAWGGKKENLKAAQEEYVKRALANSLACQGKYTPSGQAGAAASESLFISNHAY

[2] = target: T1, aldolase (PT1); test: Surface plasmon resonance; format: binding, rabbit; conditions: PT1 (tetrameric), 600 pM vs 326 nM
In short: (§1)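 Targets were amine-coupled with EDC/NHS, then ethanolamine pH 8.5. PT1 was coupled at 200 µg/mL and PT5 at 30 µg/mL, both in 10 mM NaAc pH 5.2. PT3 was coupled at 10 µg/mL in 10 mM NaAc pH 4.5. Two-fold dilutions of chemically synthesised peptide were run in PBS pH 7.4 with 0.005% Tween-20 and 2% DMSO, at 25 °C and 30 µL/min. KD, kon and koff were recorded.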

[3] = target: streptavidin (PT2) (Streptomyces avidinii, UniProt P22629); test: Yeast surface display titration; format: binding
[4] = target: α-chymotrypsin (PT5) (Bos taurus, UniProt P00766); test: Yeast surface display titration; format: binding, bovine
[5] = target: bovine α-chymotrypsin (PT5) (Bos taurus, UniProt P00766); test: Residual enzyme activity, chromogenic substrate; format: biochemical
[6] = test system: strep-tactin (PH2.1); test: Yeast surface display titration, specificity; format: binding; conditions: from KDapp values
[7] = target: carbonic anhydrase (PT4) (Bos taurus, UniProt P00921); test: Yeast surface display titration; format: binding, bovine; conditions: ratio of KDapp values
[8] = target: α-chymotrypsin; conditions: natural inhibitor, Fig. 9d; cited from earlier work
[9] = target: carbapenemase GES-5 (PT3) (Klebsiella pneumoniae, UniProt Q09HD0); test: Surface plasmon resonance; format: binding; conditions: soluble chemically synthesised isomers of MP3.2
In short: as §1

Sequence of streptavidin (PT2) (P22629 37-163 limits assumed): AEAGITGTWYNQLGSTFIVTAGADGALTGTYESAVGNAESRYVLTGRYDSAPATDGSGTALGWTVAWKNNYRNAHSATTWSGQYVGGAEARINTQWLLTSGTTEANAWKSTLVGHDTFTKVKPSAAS
Sequence of carbonic anhydrase (PT4) (P00921 whole entry): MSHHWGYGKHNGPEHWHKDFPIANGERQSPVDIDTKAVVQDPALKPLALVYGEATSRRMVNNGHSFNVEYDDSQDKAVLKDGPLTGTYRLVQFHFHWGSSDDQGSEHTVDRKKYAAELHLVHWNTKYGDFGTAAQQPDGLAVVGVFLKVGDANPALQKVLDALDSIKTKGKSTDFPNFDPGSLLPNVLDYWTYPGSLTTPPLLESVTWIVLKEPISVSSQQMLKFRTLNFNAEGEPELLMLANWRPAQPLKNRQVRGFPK
Sequence of carbapenemase GES-5 (PT3) (Q09HD0 19-287): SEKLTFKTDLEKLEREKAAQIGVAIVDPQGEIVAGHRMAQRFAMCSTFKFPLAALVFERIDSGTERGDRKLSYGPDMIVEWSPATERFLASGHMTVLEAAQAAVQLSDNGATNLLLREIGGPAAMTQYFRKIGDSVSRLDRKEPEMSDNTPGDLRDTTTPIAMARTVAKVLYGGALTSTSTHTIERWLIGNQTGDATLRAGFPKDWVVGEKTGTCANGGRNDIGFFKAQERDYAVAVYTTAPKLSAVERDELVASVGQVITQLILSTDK

CC(C)C[C@@H]1NC(=O)[C@H](C(C)C)NC(=O)[C@H](CCC(=O)O)NC(=O)[C@@H](NC(=O)[C@H](C)N)CSSC[C@@H](C(=O)N[C@@H](CO)C(=O)NCC(N)=O)NC(=O)CNC(=O)[C@H]([C@@H](C)O)NC(=O)[C@H](Cc2c[nH]c3ccccc23)NC(=O)[C@H](CC(=O)O)NC(=O)[C@H](Cc2ccc(O)cc2)NC(=O)[C@H](CO)NC1=O [MP1.1] (H-ACEVLSYDWTGCSG-NH2; disulfide 2-12)
Kd [1]: 0.6 nM | discrepancy between KD by yeast surface titration and by SPR [2]: ~ 500 fold

CC[C@H](C)[C@@H]1NC(=O)[C@H](C(C)C)NC(=O)[C@H](Cc2ccc(O)cc2)NC(=O)[C@H](Cc2ccccc2)NC(=O)[C@H](CCC(N)=O)NC(=O)[C@@H]2CCCN2C(=O)[C@H](Cc2c[nH]cn2)NC(=O)[C@H](Cc2ccc(O)cc2)NC(=O)[C@H](Cc2c[nH]cn2)NC(=O)[C@@H](NC(=O)[C@H](C)N)CSSC[C@@H](C(=O)N[C@@H](CO)C(=O)NCC(N)=O)NC1=O [MP2.2] (H-ACHYHPQFYVICSG-NH2; disulfide 2-12)
tighter binding to PT2 than MP2.5 ([3]; ratio of KDapp values): 3 fold

CC[C@H](C)[C@@H]1NC(=O)[C@H](Cc2c[nH]c3ccccc23)NC(=O)[C@H]([C@@H](C)O)NC(=O)[C@H](Cc2c[nH]c3ccccc23)NC(=O)[C@H](CC(=O)O)NC(=O)[C@H](CCCNC(=N)N)NC(=O)[C@@H](NC(=O)[C@H](C)N)CSSC[C@@H](C(=O)N[C@@H](CO)C(=O)NCC(N)=O)NC(=O)[C@H](CCC(N)=O)NC1=O [MP5.1] (H-ACRDWTWIQCSG-NH2; disulfide 2-10)
higher binding affinity to PT5 than MP5.2 ([4]; ratio of KDapp values): 2 fold | tighter binding to PT5 than MP5.5 ([4]; ratio of KDapp values): 5 fold

CC[C@H](C)[C@@H]1NC(=O)[C@H]([C@@H](C)O)NC(=O)CNC(=O)[C@H](CCCNC(=N)N)NC(=O)[C@H](CC(C)C)NC(=O)[C@@H]2CSSC[C@@H](C(=O)N[C@@H](CO)C(=O)NCC(N)=O)NC(=O)[C@H](CSSC[C@H](NC(=O)[C@H](C)N)C(=O)N[C@@H](C)C(=O)N[C@@H](Cc3c[nH]c4ccccc34)C(=O)N2)NC1=O [MP5.4.1] (H-ACAWCLRGTICCSG-NH2; disulfide 2-11, 5-12)
Ki [5]: 50.8 nM

CC[C@H](C)[C@H](NC(=O)[C@@H](NC(=O)CNC(=O)[C@H](CCCNC(=N)N)NC(=O)[C@H](CC(C)C)NC(=O)[C@@H]1CSSC[C@H](NC(=O)[C@H](C)N)C(=O)N[C@@H](C)C(=O)N[C@@H](Cc2c[nH]c3ccccc23)C(=O)N1)[C@@H](C)O)C(=O)N[C@H]1CSSC[C@@H](C(=O)N[C@@H](CO)C(=O)NCC(N)=O)NC1=O [MP5.4.2] (H-ACAWCLRGTICCSG-NH2; disulfide 2-5, 11-12)
Ki [5]: 11.3 nM

ACAWCLRGTICCSG (also: bicyclic or more (positions not given here)) [MP5.4]
tighter binding to PT5 than MP5.5 ([4]; ratio of KDapp values): 46 fold | Kd ([4]; read-out: KDapp, yeast-displayed peptide vs soluble PT5, text value): 0.2 nM

ACCYRIYCPCSG (also: bicyclic or more (positions not given here)) [MP5.3]
tighter binding to PT5 than MP5.5 ([4]; ratio of KDapp values): 3 fold

ACHYHPQFYMRCSG (disulfide 2-12 (inferred)) [MP2.6]
tighter binding to PT2 than MP2.4 ([3]; ratio of KDapp values): 6 fold | Kd ([3]; read-out: KDapp, yeast-displayed peptide vs soluble PT2, text value): 0.2 to 0.3 nM

ACIMVHYDRVECSG (disulfide 2-12 (inferred)) [MP2.3]
tighter binding to PH2.1 than to PT2 [6]: ~2 fold

ACLVGPYYMLDCSG (disulfide 2-12 (inferred)) [MP4.1]
higher binding affinity for PT4 than MP4.4 [7]: 16 fold | tighter binding to PT4 than MP4.2 [7]: 4 fold | tighter binding to PT4 than MP4.3 [7]: 9 fold

ACSMCHPQGDFCYWACSG (also: bicyclic or more (positions not given here)) [MP2.1]
tighter binding to PH2.1 than to PT2 [6]: ~ 10 fold

H-TVLRGCWTFSFPPKPCI-NH2 [HECI, reference compound]
Ki [8]: 3.9 µM

MP3.2.1: chemically synthesised ‘two rings’ isomer of MP3.2 (ACRYICLSFRHCGWFCSG-NH2; disulfide 2-12, 6-16; N-terminus assumed; SMILES CC[C@H](C)[C@@H]1NC(=O)[C@H](Cc2ccc(O)cc2)NC(=O)[C@H](CCCNC(=N)N)NC(=O)[C@@H](NC(=O)[C@H](C)N)CSSC[C@@H]2NC(=O)[C@H](Cc3c[nH]cn3)NC(=O)[C@H](CCCNC(=N)N)NC(=O)[C@H](Cc3ccccc3)NC(=O)[C@H](CO)NC(=O)[C@H](CC(C)C)NC(=O)[C@H](CSSC[C@@H](C(=O)N[C@@H](CO)C(=O)NCC(N)=O)NC(=O)[C@H](Cc3ccccc3)NC(=O)[C@H](Cc3c[nH]c4ccccc34)NC(=O)CNC2=O)NC1=O)
interaction with immobilised PT3 (SPR), in words [9]: no or very weak interactions

MP3.2.2: chemically synthesised ‘two rings’ isomer of MP3.2 (ACRYICLSFRHCGWFCSG-NH2; disulfide 12-16, 2-6; N-terminus assumed; SMILES CC[C@H](C)[C@@H]1NC(=O)[C@H](Cc2ccc(O)cc2)NC(=O)[C@H](CCCNC(=N)N)NC(=O)[C@@H](NC(=O)[C@H](C)N)CSSC[C@@H](C(=O)N[C@@H](CC(C)C)C(=O)N[C@@H](CO)C(=O)N[C@@H](Cc2ccccc2)C(=O)N[C@@H](CCCNC(=N)N)C(=O)N[C@@H](Cc2c[nH]cn2)C(=O)N[C@H]2CSSC[C@@H](C(=O)N[C@@H](CO)C(=O)NCC(N)=O)NC(=O)[C@H](Cc3ccccc3)NC(=O)[C@H](Cc3c[nH]c4ccccc34)NC(=O)CNC2=O)NC1=O)
interaction with immobilised PT3 (SPR), in words [9]: no or very weak interactions
